# Source: the M2OR odorant receptor database
# Tests used:
# Conditions in all cases: stereoisomer not certain
# UniProt Q924H8 = target: T1, UniProt Q924H8
# T1 sequence (whole entry): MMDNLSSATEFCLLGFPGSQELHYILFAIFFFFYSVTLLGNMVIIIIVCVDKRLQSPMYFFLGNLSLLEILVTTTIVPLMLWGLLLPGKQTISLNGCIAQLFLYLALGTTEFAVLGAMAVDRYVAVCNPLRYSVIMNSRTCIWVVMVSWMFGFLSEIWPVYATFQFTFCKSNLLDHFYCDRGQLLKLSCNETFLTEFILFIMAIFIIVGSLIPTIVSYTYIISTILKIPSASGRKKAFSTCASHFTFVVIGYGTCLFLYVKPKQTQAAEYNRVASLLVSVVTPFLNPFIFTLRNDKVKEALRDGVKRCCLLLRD
# In short: (§1)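 Values were gathered from published papers (main text and supplementary material), with extra details requested from the original authors when needed, and checked for typos and inconsistencies. Each receptor–molecule pair is called responsive (active) if the original authors judged the measured signal statistically different from baseline, and non-responsive (inactive) otherwise. Assay methods varied by source, often transient mammalian cell-line luciferase assays. Recorded details include cell line, G-protein, co-transfected protein and tags.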
# UniProt Q924X8 = target: T2, UniProt Q924X8
# T2 sequence (whole entry): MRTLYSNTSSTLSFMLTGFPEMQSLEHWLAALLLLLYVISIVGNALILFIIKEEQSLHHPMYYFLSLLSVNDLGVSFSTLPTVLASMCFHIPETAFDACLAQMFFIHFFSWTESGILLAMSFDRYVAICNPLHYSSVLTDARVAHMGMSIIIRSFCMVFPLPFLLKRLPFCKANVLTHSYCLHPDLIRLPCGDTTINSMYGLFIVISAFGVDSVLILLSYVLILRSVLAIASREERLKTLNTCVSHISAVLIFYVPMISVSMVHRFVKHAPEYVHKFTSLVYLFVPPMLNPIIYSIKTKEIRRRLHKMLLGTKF
# In short: as §1
# UniProt Q99NH4 = target: T3, UniProt Q99NH4
# T3 sequence (whole entry): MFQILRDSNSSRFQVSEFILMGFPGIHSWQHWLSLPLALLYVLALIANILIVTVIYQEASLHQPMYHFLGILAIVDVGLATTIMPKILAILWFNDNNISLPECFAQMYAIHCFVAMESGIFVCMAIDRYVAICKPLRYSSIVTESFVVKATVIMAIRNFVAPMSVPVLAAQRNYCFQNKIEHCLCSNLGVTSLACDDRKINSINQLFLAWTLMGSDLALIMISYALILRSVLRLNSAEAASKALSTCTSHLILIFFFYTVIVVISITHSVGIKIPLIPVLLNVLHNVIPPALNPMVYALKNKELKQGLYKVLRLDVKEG
# In short: as §1
# UniProt Q9EPN9 = target: T4, UniProt Q9EPN9
# T4 sequence (whole entry): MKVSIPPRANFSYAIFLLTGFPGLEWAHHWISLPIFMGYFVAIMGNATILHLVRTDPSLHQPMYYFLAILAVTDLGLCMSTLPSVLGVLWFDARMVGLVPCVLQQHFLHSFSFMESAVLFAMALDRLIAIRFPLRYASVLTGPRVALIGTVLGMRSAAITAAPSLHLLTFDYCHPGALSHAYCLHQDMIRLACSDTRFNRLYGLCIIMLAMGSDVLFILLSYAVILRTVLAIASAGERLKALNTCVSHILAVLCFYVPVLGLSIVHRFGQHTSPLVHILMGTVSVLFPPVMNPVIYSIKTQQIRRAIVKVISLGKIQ
# In short: as §1
# UniProt Q9R0K2 = target: UniProt Q9R0K2
# In short: as §1
# UniProt Q9WU86 = target: T5, UniProt Q9WU86
# T5 sequence (whole entry): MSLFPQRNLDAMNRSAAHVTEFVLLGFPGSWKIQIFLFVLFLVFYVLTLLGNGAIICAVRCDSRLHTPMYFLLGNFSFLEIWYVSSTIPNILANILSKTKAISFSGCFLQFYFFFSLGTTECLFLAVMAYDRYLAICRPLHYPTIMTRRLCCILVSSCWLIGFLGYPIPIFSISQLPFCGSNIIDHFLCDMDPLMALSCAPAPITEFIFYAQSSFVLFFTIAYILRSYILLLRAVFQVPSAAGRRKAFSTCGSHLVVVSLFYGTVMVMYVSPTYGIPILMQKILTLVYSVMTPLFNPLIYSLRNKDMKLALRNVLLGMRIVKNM
# In short: as §1
# UniProt Q9WU94 = target: T6, UniProt Q9WU94
# T6 sequence (whole entry): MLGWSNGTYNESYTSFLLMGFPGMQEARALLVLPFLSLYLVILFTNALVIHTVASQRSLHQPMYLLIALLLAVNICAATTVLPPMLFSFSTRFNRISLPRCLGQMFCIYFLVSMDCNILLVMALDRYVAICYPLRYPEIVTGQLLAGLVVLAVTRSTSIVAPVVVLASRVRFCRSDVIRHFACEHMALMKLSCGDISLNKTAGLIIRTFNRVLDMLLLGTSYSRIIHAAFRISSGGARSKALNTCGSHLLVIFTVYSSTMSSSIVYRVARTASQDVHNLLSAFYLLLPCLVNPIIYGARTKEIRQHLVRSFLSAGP
# In short: as §1
# UniProt Q9WVD7 = target: T7, UniProt Q9WVD7
# T7 sequence (whole entry): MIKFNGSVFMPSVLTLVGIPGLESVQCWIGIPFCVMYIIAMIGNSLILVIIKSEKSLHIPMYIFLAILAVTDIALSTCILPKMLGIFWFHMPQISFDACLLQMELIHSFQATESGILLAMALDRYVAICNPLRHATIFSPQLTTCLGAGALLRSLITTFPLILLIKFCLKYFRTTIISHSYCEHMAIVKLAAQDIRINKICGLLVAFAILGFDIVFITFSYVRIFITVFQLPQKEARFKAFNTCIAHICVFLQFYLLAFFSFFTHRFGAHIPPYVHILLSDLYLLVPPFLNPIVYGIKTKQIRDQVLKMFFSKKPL
# In short: as §1
# UniProt Q9EQB5 = target: UniProt Q9EQB5
# In short: as §1
# UniProt Q9R0K2, sequence (Q9R0K2 as listed by the source): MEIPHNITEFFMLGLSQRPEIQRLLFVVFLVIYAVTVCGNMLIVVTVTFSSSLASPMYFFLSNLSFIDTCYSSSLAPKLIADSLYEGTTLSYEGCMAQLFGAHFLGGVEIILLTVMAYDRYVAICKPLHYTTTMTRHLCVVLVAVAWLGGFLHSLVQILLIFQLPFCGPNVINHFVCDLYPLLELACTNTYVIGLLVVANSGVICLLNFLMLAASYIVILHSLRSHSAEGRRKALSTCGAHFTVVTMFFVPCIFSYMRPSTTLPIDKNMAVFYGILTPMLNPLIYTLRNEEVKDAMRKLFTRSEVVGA
# UniProt Q9EQB5, sequence (Q9EQB5 as listed by the source): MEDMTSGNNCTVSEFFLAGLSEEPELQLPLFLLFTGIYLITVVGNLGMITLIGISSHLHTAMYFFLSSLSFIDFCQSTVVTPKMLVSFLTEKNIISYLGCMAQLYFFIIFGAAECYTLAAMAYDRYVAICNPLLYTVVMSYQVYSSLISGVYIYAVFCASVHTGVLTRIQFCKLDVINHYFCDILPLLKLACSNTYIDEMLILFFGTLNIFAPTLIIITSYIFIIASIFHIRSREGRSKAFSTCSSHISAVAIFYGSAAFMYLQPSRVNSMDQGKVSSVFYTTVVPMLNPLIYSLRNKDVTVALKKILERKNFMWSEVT
smiles,measurement,setting,value
CCCCC(=O)O,odorant receptor agonist call,UniProt Q924H8,inactive
same,odorant receptor agonist call,UniProt Q924X8,inactive
same,odorant receptor agonist call,UniProt Q99NH4,inactive
same,odorant receptor agonist call,UniProt Q9EPN9,inactive
same,odorant receptor agonist call,UniProt Q9R0K2,inactive
same,odorant receptor agonist call,UniProt Q9WU86,inactive
same,odorant receptor agonist call,UniProt Q9WU94,inactive
same,odorant receptor agonist call,UniProt Q9WVD7,inactive
O=C(O)CCCCCCCCC(=O)O,odorant receptor agonist call,UniProt Q924H8,inactive
same,odorant receptor agonist call,UniProt Q99NH4,inactive
CCCCCC(C)O (stereo not drawn),odorant receptor agonist call,UniProt Q924H8,inactive
CC(=O)OC1(C)CCC23CC1C(C)(C)C2CCC3C (stereo not drawn),odorant receptor agonist call,UniProt Q924H8,active
CCCCCCCCCCO,odorant receptor agonist call,UniProt Q924H8,inactive
same,odorant receptor agonist call,UniProt Q99NH4,inactive
same,odorant receptor agonist call,UniProt Q9EPN9,inactive
same,odorant receptor agonist call,UniProt Q9R0K2,inactive
same,odorant receptor agonist call,UniProt Q9WU86,inactive
CCCCCCCCC(=O)O,odorant receptor agonist call,UniProt Q924H8,inactive
same,odorant receptor agonist call,UniProt Q924X8,inactive
same,odorant receptor agonist call,UniProt Q99NH4,active
same,odorant receptor agonist call,UniProt Q9EPN9,inactive
same,odorant receptor agonist call,UniProt Q9R0K2,inactive
same,odorant receptor agonist call,UniProt Q9WU86,inactive
same,odorant receptor agonist call,UniProt Q9WU94,inactive
same,odorant receptor agonist call,UniProt Q9WVD7,active
C=C(C)C1CCC2(C)OC2C1 (stereo not drawn),odorant receptor agonist call,UniProt Q924H8,inactive
CCCCCCCCCCC(=O)O,odorant receptor agonist call,UniProt Q99NH4,inactive
CCC(=O)O,odorant receptor agonist call,UniProt Q924H8,inactive
same,odorant receptor agonist call,UniProt Q9EPN9,inactive
same,odorant receptor agonist call,UniProt Q9R0K2,inactive
same,odorant receptor agonist call,UniProt Q9WU86,inactive
CCCCCC(=O)CC,odorant receptor agonist call,UniProt Q924H8,inactive
same,odorant receptor agonist call,UniProt Q9EPN9,inactive
same,odorant receptor agonist call,UniProt Q9R0K2,inactive
same,odorant receptor agonist call,UniProt Q9WU86,inactive
CC(=O)OCc1ccccc1,odorant receptor agonist call,UniProt Q924H8,inactive
same,odorant receptor agonist call,UniProt Q9EPN9,inactive
same,odorant receptor agonist call,UniProt Q9R0K2,inactive
same,odorant receptor agonist call,UniProt Q9WU86,inactive
O=C1CCOc2ccccc21,odorant receptor agonist call,UniProt Q924H8,inactive
same,odorant receptor agonist call,UniProt Q9EPN9,inactive
same,odorant receptor agonist call,UniProt Q9R0K2,inactive
same,odorant receptor agonist call,UniProt Q9WU86,inactive
CC(C)=CCCC(C)CCO (stereo not drawn),odorant receptor agonist call,UniProt Q924H8,inactive
same,odorant receptor agonist call,UniProt Q9EPN9,inactive
same,odorant receptor agonist call,UniProt Q9R0K2,inactive
same,odorant receptor agonist call,UniProt Q9WU86,inactive
O=C([O-])CCCCC(=O)[O-].[H+].[H+],odorant receptor agonist call,UniProt Q924X8,active
same,odorant receptor agonist call,UniProt Q99NH4,inactive
same,odorant receptor agonist call,UniProt Q9WU94,inactive
same,odorant receptor agonist call,UniProt Q9WVD7,inactive
O=C([O-])CCCC(=O)[O-].[H+].[H+],odorant receptor agonist call,UniProt Q99NH4,inactive
CCCCCCCCCCCC(=O)O,odorant receptor agonist call,UniProt Q99NH4,inactive
CC1CCCCCCCCCCCCC(=O)C1 (stereo not drawn),odorant receptor agonist call,UniProt Q9EQB5,inactive
CCCCCCOC(C)=O,odorant receptor agonist call,UniProt Q924H8,inactive
same,odorant receptor agonist call,UniProt Q9EPN9,inactive
same,odorant receptor agonist call,UniProt Q9R0K2,inactive
same,odorant receptor agonist call,UniProt Q9WU86,inactive
CCCCCCCCCS,odorant receptor agonist call,UniProt Q924H8,active
same,odorant receptor agonist call,UniProt Q9EPN9,inactive
same,odorant receptor agonist call,UniProt Q9R0K2,inactive
same,odorant receptor agonist call,UniProt Q9WU86,inactive
O=C(O)CCCCCCCCCC(=O)O,odorant receptor agonist call,UniProt Q99NH4,inactive
O=C(O)CCCCCCCCCBr,odorant receptor agonist call,UniProt Q99NH4,inactive
CCCC(=O)C(C)=O,odorant receptor agonist call,UniProt Q924H8,inactive
same,odorant receptor agonist call,UniProt Q9EPN9,inactive
same,odorant receptor agonist call,UniProt Q9R0K2,inactive
same,odorant receptor agonist call,UniProt Q9WU86,inactive
CCC(=O)C(=O)CC,odorant receptor agonist call,UniProt Q924H8,inactive
same,odorant receptor agonist call,UniProt Q9EPN9,inactive
same,odorant receptor agonist call,UniProt Q9R0K2,inactive
same,odorant receptor agonist call,UniProt Q9WU86,inactive
CCCCOC(=O)C(C)OC(=O)CCC (stereo not drawn),odorant receptor agonist call,UniProt Q9EPN9,inactive
same,odorant receptor agonist call,UniProt Q9R0K2,inactive
same,odorant receptor agonist call,UniProt Q9WU86,inactive
C=CCOC(=O)CCCCCC,odorant receptor agonist call,UniProt Q924H8,inactive
same,odorant receptor agonist call,UniProt Q9EPN9,inactive
same,odorant receptor agonist call,UniProt Q9R0K2,inactive
same,odorant receptor agonist call,UniProt Q9WU86,inactive
CCCCCCCC(=O)[O-].[H+],odorant receptor agonist call,UniProt Q924X8,inactive
same,odorant receptor agonist call,UniProt Q99NH4,active
same,odorant receptor agonist call,UniProt Q9EPN9,inactive
same,odorant receptor agonist call,UniProt Q9R0K2,inactive
same,odorant receptor agonist call,UniProt Q9WU86,inactive
same,odorant receptor agonist call,UniProt Q9WU94,inactive
same,odorant receptor agonist call,UniProt Q9WVD7,active
CCCC(C)=O,odorant receptor agonist call,UniProt Q9EPN9,inactive
same,odorant receptor agonist call,UniProt Q9R0K2,inactive
same,odorant receptor agonist call,UniProt Q9WU86,inactive
same,odorant receptor agonist call,UniProt Q9WU94,inactive
CCCCCCC(=O)[O-].[H+],odorant receptor agonist call,UniProt Q924X8,inactive
same,odorant receptor agonist call,UniProt Q9EPN9,inactive
same,odorant receptor agonist call,UniProt Q9R0K2,inactive
same,odorant receptor agonist call,UniProt Q9WU86,inactive
same,odorant receptor agonist call,UniProt Q9WU94,inactive
same,odorant receptor agonist call,UniProt Q9WVD7,active
CCCCOC=O,odorant receptor agonist call,UniProt Q924H8,inactive
same,odorant receptor agonist call,UniProt Q9EPN9,inactive
same,odorant receptor agonist call,UniProt Q9R0K2,inactive
same,odorant receptor agonist call,UniProt Q9WU86,inactive
CC12CCC(CC1=O)C2(C)C (stereo not drawn),odorant receptor agonist call,UniProt Q924H8,inactive
same,odorant receptor agonist call,UniProt Q9EPN9,inactive
same,odorant receptor agonist call,UniProt Q9R0K2,inactive
same,odorant receptor agonist call,UniProt Q9WU86,inactive
CCCCCC1=C(C)CCC1=O,odorant receptor agonist call,UniProt Q924H8,inactive
same,odorant receptor agonist call,UniProt Q9EPN9,inactive
same,odorant receptor agonist call,UniProt Q9R0K2,inactive
same,odorant receptor agonist call,UniProt Q9WU86,inactive
O=c1ccc2ccccc2o1,odorant receptor agonist call,UniProt Q9EPN9,inactive
same,odorant receptor agonist call,UniProt Q9R0K2,inactive
same,odorant receptor agonist call,UniProt Q9WU86,active
O=C(O)CCCBr,odorant receptor agonist call,UniProt Q924X8,active
same,odorant receptor agonist call,UniProt Q99NH4,inactive
same,odorant receptor agonist call,UniProt Q9WU94,inactive
same,odorant receptor agonist call,UniProt Q9WVD7,inactive
O=C(O)CCCCBr,odorant receptor agonist call,UniProt Q924X8,active
same,odorant receptor agonist call,UniProt Q99NH4,inactive
same,odorant receptor agonist call,UniProt Q9WU94,inactive
same,odorant receptor agonist call,UniProt Q9WVD7,inactive
O=C(O)CCCCCC(=O)O,odorant receptor agonist call,UniProt Q924X8,active
same,odorant receptor agonist call,UniProt Q99NH4,inactive
same,odorant receptor agonist call,UniProt Q9WU94,inactive
same,odorant receptor agonist call,UniProt Q9WVD7,inactive
CCC(C(=O)O)c1ccccc1 (stereo not drawn),odorant receptor agonist call,UniProt Q9EPN9,active
same,odorant receptor agonist call,UniProt Q9R0K2,inactive
same,odorant receptor agonist call,UniProt Q9WU86,inactive
CCCCCCC(C)=O,odorant receptor agonist call,UniProt Q924H8,inactive
same,odorant receptor agonist call,UniProt Q9EPN9,inactive
same,odorant receptor agonist call,UniProt Q9R0K2,inactive
same,odorant receptor agonist call,UniProt Q9WU86,inactive
O=C(O)CCCCCCCCCCC(=O)O,odorant receptor agonist call,UniProt Q99NH4,inactive
CCCCCO,odorant receptor agonist call,UniProt Q924X8,inactive
same,odorant receptor agonist call,UniProt Q99NH4,inactive
same,odorant receptor agonist call,UniProt Q9EPN9,inactive
same,odorant receptor agonist call,UniProt Q9R0K2,inactive
same,odorant receptor agonist call,UniProt Q9WU86,inactive
same,odorant receptor agonist call,UniProt Q9WU94,inactive
same,odorant receptor agonist call,UniProt Q9WVD7,inactive
O=C([O-])CCC(=O)[O-].[H+].[H+],odorant receptor agonist call,UniProt Q99NH4,inactive
C=C(C)C1CCC(C)C(=O)C1 (stereo not drawn),odorant receptor agonist call,UniProt Q924H8,inactive
same,odorant receptor agonist call,UniProt Q9EPN9,inactive
same,odorant receptor agonist call,UniProt Q9R0K2,inactive
same,odorant receptor agonist call,UniProt Q9WU86,inactive
CCCCOC(=O)CCC,odorant receptor agonist call,UniProt Q9WU94,inactive
O=C(c1ccccc1)c1ccccc1,odorant receptor agonist call,UniProt Q924H8,inactive
same,odorant receptor agonist call,UniProt Q9EPN9,inactive
same,odorant receptor agonist call,UniProt Q9R0K2,inactive
same,odorant receptor agonist call,UniProt Q9WU86,inactive
